According to ChEMBL document CHEMBL1143672, “Synthesis and pharmacology of site-specific cocaine abuse treatment agents: restricted rotation analogues of methylphenidate” (J Med Chem, 2007):
pIC50, pKi: −log10 of the molar value. Counter-ions that a name gives are not always drawn.

Columns and labels:
[1] = target: Norepinephrine transporter (Rattus norvegicus, UniProt Q9WTR4); assay: Displacement of [3H]nisoxetine from NET in Sprague-Dawley rat cortical tissue
[2] = target: Monoamine transporters; Norepininephrine & dopamine (Rattus norvegicus) (UniProt P23977+Q9WTR4); assay: Selectivity for rat DAT over rat NET; format: protein assay
[3] = target: Sodium-dependent serotonin transporter (Rattus norvegicus) (UniProt P31652); assay: Displacement of [3H]citalopram from 5HTT in Sprague-Dawley rat cerebrum at 10 uM
Sequence of Sodium-dependent serotonin transporter (Rattus norvegicus) (P31652 whole entry): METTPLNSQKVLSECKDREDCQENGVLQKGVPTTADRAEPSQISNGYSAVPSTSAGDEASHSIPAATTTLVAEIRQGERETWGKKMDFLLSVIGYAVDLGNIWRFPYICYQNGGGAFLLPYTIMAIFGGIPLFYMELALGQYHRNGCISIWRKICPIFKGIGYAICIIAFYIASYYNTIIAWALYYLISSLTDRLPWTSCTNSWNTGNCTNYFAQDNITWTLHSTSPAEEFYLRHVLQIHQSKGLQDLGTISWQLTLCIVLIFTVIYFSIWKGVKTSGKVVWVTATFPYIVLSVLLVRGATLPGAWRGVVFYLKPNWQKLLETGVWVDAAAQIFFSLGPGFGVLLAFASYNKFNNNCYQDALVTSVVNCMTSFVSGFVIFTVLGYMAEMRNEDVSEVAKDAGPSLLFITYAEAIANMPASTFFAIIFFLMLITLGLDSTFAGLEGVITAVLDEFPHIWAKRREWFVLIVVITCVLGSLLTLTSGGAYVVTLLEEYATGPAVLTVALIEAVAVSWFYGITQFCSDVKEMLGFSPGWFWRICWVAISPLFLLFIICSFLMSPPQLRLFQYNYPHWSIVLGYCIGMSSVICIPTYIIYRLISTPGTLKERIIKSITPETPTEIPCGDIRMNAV

[4] = target: Monoamine transporters; serotonin & dopamine (Rattus norvegicus) (UniProt P31652+P23977); assay: Selectivity for rat DAT over rat 5HTT; format: protein assay
Sequence of Monoamine transporters; serotonin & dopamine (Rattus norvegicus) (P23977 whole entry, looked up): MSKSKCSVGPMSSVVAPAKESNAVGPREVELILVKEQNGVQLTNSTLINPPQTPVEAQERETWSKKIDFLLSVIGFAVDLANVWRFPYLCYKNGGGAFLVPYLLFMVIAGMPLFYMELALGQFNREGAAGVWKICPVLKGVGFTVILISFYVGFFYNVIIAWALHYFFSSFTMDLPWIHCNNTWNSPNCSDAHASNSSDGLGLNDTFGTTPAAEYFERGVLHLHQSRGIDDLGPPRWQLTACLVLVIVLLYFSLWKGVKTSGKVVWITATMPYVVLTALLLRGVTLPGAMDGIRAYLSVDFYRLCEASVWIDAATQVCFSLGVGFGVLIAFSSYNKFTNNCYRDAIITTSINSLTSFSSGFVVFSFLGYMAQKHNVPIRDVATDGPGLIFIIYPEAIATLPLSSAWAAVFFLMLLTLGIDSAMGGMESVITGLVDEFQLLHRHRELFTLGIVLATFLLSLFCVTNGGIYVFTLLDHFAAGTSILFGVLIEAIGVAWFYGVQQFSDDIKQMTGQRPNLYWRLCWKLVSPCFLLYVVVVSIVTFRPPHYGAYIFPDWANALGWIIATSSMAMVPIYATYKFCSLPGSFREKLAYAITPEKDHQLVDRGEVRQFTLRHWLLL
Sequence of Monoamine transporters; serotonin & dopamine (Rattus norvegicus) (P31652 whole entry, looked up): as the sequence (P31652 whole entry) above

[5] = target: T1, Sodium-dependent dopamine transporter (Rattus norvegicus, UniProt P23977); assay: Displacement of [3H]WIN-35428 from DAT in Sprague-Dawley rat striatum
T1 sequence (P23977 whole entry): as the sequence (P23977 whole entry, looked up) above

[6] = target: Monoamine transporters; Norepinephrine & serotonin (Rattus norvegicus) (UniProt P31652+Q9WTR4); assay: Selectivity for rat NET over rat 5HTT; format: protein assay
[7] = target: Sodium-dependent serotonin transporter (Rattus norvegicus, UniProt P31652); assay: Displacement of [3H]citalopram from 5HTT in Sprague-Dawley rat cerebrum
Sequence of Sodium-dependent serotonin transporter (P31652 whole entry): as the sequence (P31652 whole entry) above
Procedure, shortened: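 Rat cortical P2 fraction in 25 mM sodium phosphate, pH 7.7 at 0 °C; 2 nM [3H]citalopram, 3 h at 0 °C; filtration. Nonspecific binding with 1 µM clomipramine. Compounds in water, dilute DMSO or methanol (≤0.3% solvent). Data corrected for filter binding; IC50 by nonlinear regression, Ki by Cheng-Prusoff.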

[8] = target: T1, Sodium-dependent dopamine transporter; assay: Inhibition of [3H]DA uptake at DAT in Sprague-Dawley rat striatum
Procedure, shortened: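 Uptake of [3H]dopamine into the S1 fraction of rat striatal homogenate; IC50 from curves fit by nonlinear regression.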

[9] = target: Norepinephrine transporter (Rattus norvegicus) (UniProt Q9WTR4); assay: Displacement of [3H]nisoxetine from NET in Sprague-Dawley rat cortical tissue at 5 uM
Sequence of Norepinephrine transporter (Rattus norvegicus) (Q9WTR4 as listed by the source): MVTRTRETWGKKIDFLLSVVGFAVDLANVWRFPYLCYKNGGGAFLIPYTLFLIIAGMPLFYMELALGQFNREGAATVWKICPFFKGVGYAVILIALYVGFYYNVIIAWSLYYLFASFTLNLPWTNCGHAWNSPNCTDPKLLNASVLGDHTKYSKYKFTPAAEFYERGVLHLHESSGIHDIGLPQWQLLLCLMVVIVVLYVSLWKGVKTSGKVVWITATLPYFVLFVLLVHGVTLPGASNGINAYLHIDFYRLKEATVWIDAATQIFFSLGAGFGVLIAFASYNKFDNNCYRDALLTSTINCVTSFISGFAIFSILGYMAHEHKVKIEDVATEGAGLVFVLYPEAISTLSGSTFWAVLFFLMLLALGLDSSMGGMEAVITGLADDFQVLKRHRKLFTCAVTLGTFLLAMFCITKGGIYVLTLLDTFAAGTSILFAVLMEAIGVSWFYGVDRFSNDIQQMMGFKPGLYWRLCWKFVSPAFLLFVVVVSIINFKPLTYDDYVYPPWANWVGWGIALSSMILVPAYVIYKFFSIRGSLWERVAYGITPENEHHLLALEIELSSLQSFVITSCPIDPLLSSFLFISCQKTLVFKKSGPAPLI

[10] = target: Norepinephrine transporter (Rattus norvegicus) (UniProt Q9WTR4); assay: Displacement of [3H]nisoxetine from NET in Sprague-Dawley rat cortical tissue at 10 uM

Sequence of Norepinephrine transporter (Q9WTR4 whole entry): as the sequence (Q9WTR4 as listed by the source) above

| Structure (SMILES) | pKi [1] | Selectivity ratio [2] | inhibition [3] | Selectivity ratio [4] | pKi [5] | Selectivity ratio [6] | pKi [7] | pIC50 [8] | inhibition [9] | inhibition [10] |
| --- | --- | --- | --- | --- | --- | --- | --- | --- | --- | --- |
| CC[C@H]1CCN2CCCC[C@@H]2[C@H]1c1ccccc1 | 7.22 | 11 | 86% | 640 | 8.26 | 58 | 5.45 | – | – | – |
| Clc1ccccc1[C@H]1CCCN2CCCC[C@H]12 (relative stereo) | 5.56 | 5.7 | – | 3.8 | 6.32 | 0.67 | 5.74 | 5.90 | 58% | – |
| O[C@@H]1CCN2CCCC[C@@H]2[C@H]1c1ccccc1 | – | > 0.8 | 1% | > 1.6 | 5.20 | – | – | 4.97 | 23.7% | – |
| O=C1CCN2CCCC[C@@H]2[C@H]1c1ccccc1 (relative stereo) | 5.39 | 4.4 | 5% | > 11 | 6.04 | > 2.5 | – | 4.91 | 52% | – |
| O[C@H]1CCN2CCCC[C@@H]2[C@H]1c1ccc(Cl)c(Cl)c1 | 7.55 | 11 | – | 68 | 8.61 | 6 | 6.77 | – | – | – |
| O=C1CCN2CCCC[C@@H]2[C@H]1c1ccc(Cl)c(Cl)c1 (relative stereo) | 6.55 | 20 | 54% | 710 | 7.85 | 36 | – | – | – | – |
| CC[C@@H]1CCN2CCCC[C@@H]2[C@H]1c1ccc(Cl)c(Cl)c1 | 6.99 | 30 | – | 83 | 8.46 | 2.8 | 6.54 | – | – | – |
| CC[C@@H]1CCN2CCCC[C@@H]2[C@H]1c1ccccc1 | 6.39 | 15 | 80% | 87 | 7.56 | 5.8 | 5.62 | – | – | – |
| CC[C@@]1(O)CCN2CCCC[C@@H]2[C@H]1c1ccccc1 | 5.82 | 8.69 | 19% | > 57 | 6.76 | > 6.6 | – | – | – | – |
| COC(=O)[C@@H](c1ccc(Cl)c(Cl)c1)[C@H]1CCCCN1 (relative stereo) | – | – | – | 7.1 | 6.44 | – | 5.59 | 6.50 | – | – |
| CCN1CCCC[C@@H]1[C@H](C)c1ccccc1 (relative stereo) | – | > 0.66 | 11% | > 1.3 | 5.12 | – | – | 5.10 | 8.3% | – |
| Clc1ccc([C@H]2CCCN3CCCC[C@H]23)cc1Cl (relative stereo) | 7.55 | 8.4 | – | 36 | 8.47 | 4.3 | 6.92 | 7.96 | – | – |
| CCN1CCCC[C@@H]1[C@H](CO)c1ccccc1 (relative stereo) | – | – | 16.2% | > 4.8 | 5.68 | – | – | 4.98 | – | – |
| OC[C@H](c1ccc(Cl)c(Cl)c1)[C@H]1CCCCN1 (relative stereo) | – | – | 94.6% | 71 | 8.41 | – | 6.56 | 7.65 | – | – |
| COC(=O)[C@H](c1ccc(Cl)c(Cl)c1)[C@H]1CCCCN1 | – | – | – | 140 | 8.32 | – | 6.18 | 8.15 | – | – |
| CO[C@H]1CCN2CCCC[C@@H]2[C@H]1c1ccccc1 | 7.20 | 5.9 | 73% | 190 | 7.97 | 32 | 5.68 | 7.21 | – | – |

| Structure (SMILES) | pKi [1] | Selectivity ratio [2] | inhibition [3] | Selectivity ratio [4] | pKi [5] | Selectivity ratio [6] | pKi [7] | pIC50 [8] | inhibition [9] | inhibition [10] |
| --- | --- | --- | --- | --- | --- | --- | --- | --- | --- | --- |
| O[C@@H]1CCN2CCCC[C@@H]2[C@H]1c1ccc(Cl)c(Cl)c1 | 6.44 | 10 | – | 57 | 7.45 | 5.6 | 5.69 | – | – | – |
| Clc1ccc([C@@H]2CCCN3CCCC[C@H]23)cc1Cl (relative stereo) | 6.80 | 4.6 | – | 3 | 7.46 | 0.64 | 6.99 | 7.06 | – | – |
| c1ccc(C2CCCNC2)cc1 (stereo not given) | 6.27 | 0.12 | 53% | 2.2 | 5.34 | 19 | – | 5.97 | – | – |
| C[C@H]1C[C@H](c2ccccc2)[C@H]2CCCCN2C1 | 6.16 | 3.9 | – | 2.4 | 6.75 | 0.62 | 6.37 | 6.43 | – | – |
| CC[C@H]1CCN2CCCC[C@@H]2[C@H]1c1ccc(Cl)c(Cl)c1 | 7.01 | 24 | – | 48 | 8.39 | 2 | 6.70 | – | – | – |
| COC[C@H](c1ccccc1)[C@H]1CCCCN1 (relative stereo) | – | – | 47.8% | 110 | 7.05 | – | – | 6.55 | – | – |
| c1ccc([C@H]2CCCN3CCCC[C@H]23)cc1 (relative stereo) | 6.86 | 1.8 | – | 67 | 7.12 | 37 | 5.29 | 6.61 | – | – |
| O[C@H]1CCN2CCCC[C@@H]2[C@H]1c1ccccc1 | 6.45 | 3.3 | 12% | > 93 | 6.97 | > 28 | – | 6.17 | – | – |
| c1ccc(CC2CCCCN2)cc1 (stereo not given) | – | – | 22% | > 1.6 | 5.20 | – | – | 5.06 | – | 36% |
| COC(=O)[C@H](c1ccccc1)[C@H]1CCCCN1 [DEXMETHYLPHENIDATE HYDROCHLORIDE] | 6.57 | – | 14% | – | – | – | – | – | – | – |
| OC[C@H](c1ccccc1)[C@H]1CCCCN1 (relative stereo) | – | – | 31% | > 25 | 6.39 | – | – | 5.82 | – | – |
| COC(=O)[C@H](c1ccccc1Cl)[C@H]1CCCCN1 | – | – | 22.2% | > 5.7 | 5.76 | – | – | 5.58 | – | – |
| O=C1CC[C@H](c2ccccc2)[C@H]2CCCCN12 | – | > 0.76 | – | 0.54 | – | < 0.7 | 5.45 | 5.07 | 11% | – |
| CO[C@@H]1CCN2CCCC[C@@H]2[C@H]1c1ccccc1 | 5.69 | 3.6 | 14% | > 18 | 6.24 | > 4.9 | – | 5.73 | 64% | – |
| C[C@@H]1C[C@H](c2ccccc2)[C@H]2CCCCN2C1 | 7.12 | 0.64 | – | 2 | 6.92 | 3.2 | 6.61 | 6.61 | – | – |
